{"source": "PubChem BioAssay AID488780", "about": "(The Scripps Research Institute Molecular Screening Center, 2010)", "note": "The source made the active and inactive calls.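 Rule for the calls: active = IC50 at or below 5 µM; inactive = the rest.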"}
{"biological_target": "Steroidogenic factor 1 (Homo sapiens) (UniProt Q13285)", "sequence (Q13285 whole entry, looked up)": "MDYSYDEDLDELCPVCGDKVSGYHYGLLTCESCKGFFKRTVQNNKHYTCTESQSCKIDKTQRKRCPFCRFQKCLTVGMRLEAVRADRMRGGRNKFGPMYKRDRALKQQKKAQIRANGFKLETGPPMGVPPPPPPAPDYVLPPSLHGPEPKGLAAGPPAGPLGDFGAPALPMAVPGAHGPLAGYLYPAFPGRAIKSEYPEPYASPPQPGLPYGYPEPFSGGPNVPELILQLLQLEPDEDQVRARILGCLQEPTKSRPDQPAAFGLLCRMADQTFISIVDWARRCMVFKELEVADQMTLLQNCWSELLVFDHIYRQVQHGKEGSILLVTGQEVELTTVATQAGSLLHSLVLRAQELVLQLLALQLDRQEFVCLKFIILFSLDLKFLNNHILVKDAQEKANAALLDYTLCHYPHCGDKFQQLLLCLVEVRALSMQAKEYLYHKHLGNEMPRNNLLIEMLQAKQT", "experiment": "SF-1 inhibitor potency in reporter cells, dose response, selectivity assay for LRH1 inverse agonist project, cell-based, luminescence (AID 488780)", "details": "HEK293T SF-1 5xSFRE luciferase reporter, 20 h", "procedure,_shortened": "(§1)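 Schedule: 24 h bulk transfection before replating, then 20 h compound exposure; assay system: HEK293T with SF-1 and 5xSFRE luciferase reporter; evaluation: IC50 from percent inhibition versus DMSO; measured by: luminescence from SFRE-driven luciferase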"}
{"smiles": "O=c1cc(N2CCN(c3cccc(Cl)c3)CC2)[nH]c(=O)n1C1CCCCC1", "IC50": "> 10 µM (inactive)"}
{"smiles": "O=c1cc(N2CCN(C3CCCCC3)CC2)[nH]c(=O)n1C1CCCCC1", "IC50": "inactive"}
{"biological_target": "Steroidogenic factor 1 (Homo sapiens) (UniProt Q13285)", "experiment": "SF-1 inhibitor potency in reporter cells, dose response, selectivity assay for LRH1 inverse agonist project, cell-based, luminescence (AID 488780)", "details": "HEK293T SF-1 5xSFRE luciferase reporter, 20 h; at 10 µM (top of the series)", "procedure,_shortened": "as §1"}
{"smiles": "O=c1cc(N2CCN(c3cccc(Cl)n3)CC2)[nH]c(=O)n1C1CCCCC1", "fold change, <1 = inhibition": "inactive"}
{"smiles": "CC(C)Cn1c(=O)cc(N2CCN(c3cccc(C(F)(F)F)c3)CC2)[nH]c1=O", "fold change, <1 = inhibition": "inactive"}
{"smiles": "O=c1cc(N2CCN(c3cccc(Cl)c3Cl)CC2)[nH]c(=O)n1C1CCCCC1", "fold change, <1 = inhibition": "inactive"}
{"smiles": "C=CCn1c(=O)cc(N2CCN(c3cccc(C(F)(F)F)c3)CC2)[nH]c1=O", "fold change, <1 = inhibition": "inactive"}
{"smiles": "O=c1cc(N2CCN(Cc3ccc(Cl)cc3)CC2)[nH]c(=O)n1C1CCCCC1", "fold change, <1 = inhibition": "inactive"}
{"smiles": "O=c1cc(N2CCN(c3nc(-c4ccccc4)ns3)CC2)[nH]c(=O)n1C1CCCCC1", "fold change, <1 = inhibition": "inactive"}
{"smiles": "Cc1cc(C)cc(N2CCN(c3cc(=O)n(C4CCCCC4)c(=O)[nH]3)CC2)c1", "fold change, <1 = inhibition": "inactive"}
{"smiles": "O=c1cc(N2CCN(c3ccnc4cc(Cl)ccc34)CC2)[nH]c(=O)n1C1CCCCC1", "fold change, <1 = inhibition": "inactive"}
{"smiles": "O=c1cc(N2CCN(c3cccc(C(F)(F)F)c3)CC2)[nH]c(=O)n1C1CCCCC1", "fold change, <1 = inhibition": "inactive"}
{"smiles": "CCn1c(=O)cc(N2CCN(c3cccc(C(F)(F)F)c3)CC2)[nH]c1=O", "fold change, <1 = inhibition": "inactive"}
{"smiles": "CCn1c(=O)cc(N2CCN(c3cccc(Cl)c3)CC2)[nH]c1=O", "fold change, <1 = inhibition": "inactive"}
{"smiles": "Cn1c(=O)cc(N2CCN(c3cccc(Cl)c3)CC2)[nH]c1=O", "fold change, <1 = inhibition": "inactive"}
{"smiles": "O=c1cc(N2CCN(c3ccccc3)CC2)[nH]c(=O)n1C1CCCCC1", "fold change, <1 = inhibition": "inactive"}
{"smiles": "O=c1cc(N2CCN(c3ccccn3)CC2)[nH]c(=O)n1C1CCCCC1", "fold change, <1 = inhibition": "inactive"}
